Test results reported in PMC9112330 (ACS Infectious Diseases, 2022).

Assay: In vivo fluorescence bioimaging / biodistribution
Parameters: species or system mouse
Details: n = 2
Method in brief: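 AF680 was attached through a cysteine inserted between the PNA and the dendron, by maleimide coupling. Two NMRI-nu mice received 200 μL of 10 μM labelled conjugate. Under 2% isoflurane, epifluorescence was imaged at 675/720 nm from pre-injection to 48 h, followed by an ex vivo organ scan. Body and kidney ROI signals were expressed as % of initial signal (Y0, from linear regression of the first three points), and half-life came from one-phase decay fit.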

H-(Gbu)8-(DAB)4-(DAB)2-DAB-Cys(AF680)-CTCATACTCT-NH2 [AF680-PNA4897]
organ accumulation of remaining fluorescence (ex vivo scan of excised organs 48 h post i.v. administration): accumulated predominantly in the kidney and in the liver | time to distribution in the whole body (i.v. tail vein, 200 μL of 10 μM, nude mice, near-IR fluorescence imaging): < 5 min
